# Assay results of several laboratories.
# Target: Receptor tyrosine-protein kinase erbB-3 (ERBB3, Homo sapiens, UniProt P21860)
SMILES,assay,conditions,remaining binding [%]
N[C@@H]1CCN(c2nccc(-c3cnn4ncccc34)n2)C1,binding,1 µM,100
COc1cnc(Nc2cccc(S(N)(=O)=O)c2)nc1N1CCN(c2ccccc2)CC1,"binding, competition with immobilised ligand",1 µM,88
CCOC(=O)c1cc2cc(-c3cc(C(=O)NCc4ccc(C(=O)O)cc4)nn3C)ccc2[nH]1,"cell-free assay, competition with immobilised ligand",0.1 µM,81
COc1ccnn2ncc(-c3ccnc(N(C)C)n3)c12,binding,1 µM,100
O=C(Nc1ccc(Oc2ccc(F)cc2)cc1)N1CCc2ncccc2[C@H]1c1ccc(F)cc1,"cell-free assay, competition with immobilised ligand",1 µM,100
COc1ncc2cc3ccccc3nc2c1C#N,"cell-free assay, competition with immobilised ligand",5 µM,76
O=C(Nc1c[nH]nc1C(=O)NC1CCNCC1)c1cc(F)cc(F)c1,"binding, competition with immobilised ligand",1 µM,86
Cc1cnn2ncc(-c3ccnc(N(C)C)n3)c2c1,binding,1 µM,100
C=CC(=O)N1CCC(C(=O)NCC(=O)N2CCN(c3nc(-c4cnc(N)nc4C(F)F)nc(N4CCOCC4)n3)CC2)CC1,"binding, competition with immobilised ligand",1 µM,84
C[C@@H]1CCN(c2nccc(-c3cnn4ncccc34)n2)C1,binding,1 µM,100
COc1ccc2c(c1)O[C@H](c1ccc(OC)c(OC)c1)C[C@@H]2NC(=O)C1(c2ccc3c(c2)OC(F)(F)O3)CC1,"cell-free assay, competition with immobilised ligand",1 µM,92
O=C(c1ccc(Nc2ncc(Cl)c(-c3cc4ccccc4s3)n2)cc1)N1CCC(N2CCCC2)CC1,"binding, competition with immobilised ligand",1 µM,81
O=C1CCc2cc(Nc3cc(OC4CCOCC4)c([N+](=O)[O-])cc3Cl)ccc2N1,"cell-free assay, competition with immobilised ligand",1 µM,98
CN(C)c1ncc(F)c(-c2cnn3ncccc23)n1,binding,1 µM,100
Cc1cnc(Nc2ccc(C(=O)N3CCC(N4CCCC4)CC3)cc2)nc1-c1cc2ccccc2s1,"binding, competition with immobilised ligand",1 µM,89
CNC(=O)[C@@H]1CC[C@@H](n2c(-c3ccc4cnccc4c3)nc3ccc(C(=O)NCc4cccc(C(N)=O)c4)cc32)C1,"binding, competition with immobilised ligand",1 µM,100
CCCOc1ccc([C@H]2[C@H](C(=O)O)[C@@H](c3ccc4c(c3)OCO4)CN2CC(=O)Nc2c(CC)cccc2CC)cc1,"cell-free assay, competition with immobilised ligand",1 µM,78
CCN1CCN(Cc2ccc(C(=O)Nc3ccc(C)c(Oc4ccc5c(c4)CC(=O)N5)c3)cc2C(F)(F)F)CC1,"binding, competition with immobilised ligand",1 µM,100
O=C(NCc1ncc(C(F)(F)F)cc1Cl)c1ccc2c(c1)C1(CCS(=O)(=O)CC1)[C@H](C1CC1)N2S(=O)(=O)c1ccc(F)cc1,"cell-free assay, competition with immobilised ligand",1 µM,100
CN(CCCC(F)(F)F)c1nccc(-c2cnn3ncccc23)n1,binding,1 µM,100
C[C@H](NC(=O)c1cnc2n1[C@](C)(Cc1ccc(C#N)cc1)C(=O)N2c1cc(Cl)c(F)c(Cl)c1)C(=O)NC1(c2ccccn2)CC1,"cell-free assay, competition with immobilised ligand",1 µM,100
O=C(NCCCN1CCOCC1)c1ccc(Nc2ncc(Cl)c(-c3ccc(Cl)s3)n2)cc1,"binding, competition with immobilised ligand",1 µM,91
